# HTRA1 inhibitor: HTRA1 (human) protease inhibition; Q92743; recombinant HTRA1, FP-rhodamine activity-based probe, fluorescence polarization; inhibition, % at 5.96 µM; 0.5% of 340,000 active; in the data active = inhibition above about 36%;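 note: 0% = enzyme with DMSO and 100% = wells lacking enzyme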
# ABHD4 inh: inhibits mouse alpha/beta hydrolase domain 4; inhibition, % at 8.92 µM; purified mABHD4, FP-Rh probe fluorescence polarization; Q8VD66; 0.54% of 370,000 active;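 active = inhibition exceeding the mean over every tested compound plus 3 SD, cut at about 30% in these data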;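 note: 0% = plate median of compound wells and 100% = S159A mutant with DMSO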
#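 system = mouse ABHD4 enzyme, wild type | medium = HEPES pH 7.0, NaCl, Pluronic buffer | also added = FP-Rh probe | incubation = Enzyme–compound pre-incubation 45 min, then probe 60 min, both 25 °C | technique = fluorescence polarization, excitation 525 nm, emission 598 nm, BODIPY TMR filters | controls = S159A mutant high control, sample median low control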
# PAFAH1B2 FP inh: blocks human PAF acetylhydrolase 1b catalytic subunit 2. AID 492953. P68402. recombinant PAFAH1B2, FP-rhodamine activity probe, fluorescence polarization. 1.2% of 340,000 active. inhibition, % at 3.39 µM;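 active = inhibition above the mean of all tested compounds plus 3 SD, cut at about 24% in these data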;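 note: 0% = enzyme with DMSO and 100% = wells lacking PAFAH1B2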
# Target sequence (P68402 whole entry, looked up): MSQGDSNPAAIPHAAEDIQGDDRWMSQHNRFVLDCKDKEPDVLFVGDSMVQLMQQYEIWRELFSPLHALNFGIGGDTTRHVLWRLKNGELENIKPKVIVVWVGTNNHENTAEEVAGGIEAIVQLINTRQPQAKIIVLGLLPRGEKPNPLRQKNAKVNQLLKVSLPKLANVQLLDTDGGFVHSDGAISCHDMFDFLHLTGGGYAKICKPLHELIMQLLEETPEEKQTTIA
# PAFAH2 inh: PAFAH2 (human) inhibition | Q99487 | recombinant PAFAH2, FP-rhodamine activity probe, fluorescence polarization | inhibition, % at 3.39 µM | 0.99% of 340,000 active | AID 492956;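 active = inhibition above the mean over all tested compounds plus 3 SD, cut at about 30% in these data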;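 note: inhibitors block probe labeling of enzyme so polarization drops; 0% = enzyme with DMSO and 100% = wells lacking PAFAH2 protein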
# PAFAH1B3 inh: PAFAH1B3 (human) inhibition; inhibition, % at 3.39 µM; Q15102; 0.28% of 340,000 active; recombinant PAFAH1B3, FP-rhodamine probe, fluorescence polarization;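 active = inhibition above the screen-wide average of all tested compounds plus 3 SD, cut at about 25% in these data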;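 note: 0% = enzyme with DMSO only and 100% = wells lacking PAFAH1B3 protein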
# pPAFAH FP inh: inhibitors of human plasma PAF acetylhydrolase (pPAFAH). Q13093. recombinant pPAFAH, FP-rhodamine probe fluorescence polarization. inhibition, % at 3.39 µM. 1.5% of 330,000 active. AID 463082;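 active = inhibition above the mean inhibition across the screen plus 3 SD, cut at about 25% in these data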;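 note: inhibitors block binding of the rhodamine activity-based probe so polarization drops; 0% = enzyme with DMSO and 100% = wells lacking pPAFAH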
# Target sequence (Q13093 whole entry, looked up): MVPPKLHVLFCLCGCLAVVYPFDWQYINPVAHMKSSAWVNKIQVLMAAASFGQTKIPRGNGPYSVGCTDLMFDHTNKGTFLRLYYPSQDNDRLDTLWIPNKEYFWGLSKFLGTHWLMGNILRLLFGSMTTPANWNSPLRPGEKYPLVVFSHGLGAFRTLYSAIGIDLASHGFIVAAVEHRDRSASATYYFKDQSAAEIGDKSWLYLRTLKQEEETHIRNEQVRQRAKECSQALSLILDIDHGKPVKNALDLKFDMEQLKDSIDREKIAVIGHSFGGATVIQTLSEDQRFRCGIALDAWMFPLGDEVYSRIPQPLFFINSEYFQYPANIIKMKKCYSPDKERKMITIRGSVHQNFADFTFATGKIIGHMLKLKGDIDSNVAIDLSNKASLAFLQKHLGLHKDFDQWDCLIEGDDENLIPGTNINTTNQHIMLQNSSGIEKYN
# pPAFAH confirm: confirmation of human plasma PAF acetylhydrolase (pPAFAH) inhibitors | shares compounds with pPAFAH FP inh | recombinant pPAFAH, FP-Rh probe fluorescence polarization | inhibition, % at 3.39 µM | 72% of 2,300 active | AID 463230;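 active = mean inhibition of the triplicate above the hit cutoff set for the earlier primary screen, cut at about 25% in these data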;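 note: 0% = enzyme with DMSO and 100% = wells lacking pPAFAH enzyme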
# HTRA1 conf: confirmation of human HTRA1 inhibitors; 66% of 1,600 active; shares compounds with HTRA1 inhibitor; inhibition, % at 5.96 µM; recombinant HTRA1, FP-rhodamine activity-based probe, fluorescence polarization;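 active = mean inhibition over three repeats above a set limit taken from the earlier primary screen, cut at about 37% in these data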;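 note: 0% = HTRA1 with DMSO and 100% = wells lacking HTRA1; inhibitors block probe binding so polarization drops and inhibition rises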
# mABHD4 conf: confirmation of mouse ABHD4 inhibitors; shares compounds with ABHD4 inh; purified mABHD4, FP-Rh probe fluorescence polarization; inhibition, % at 8.92 µM; 55% of 1,800 active; AID 720658;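 active = mean inhibition across replicates above the hit cutoff set in the primary screen, cut at about 30% in these data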;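 note: 0% = wild-type ABHD4 with DMSO and 100% = catalytically dead S159A mutant with DMSO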
# The depositor's hits bear a star; . = not tested or not shown. Sampled rows, rich in hits. Any-hit rate of the full collection: about 2.8%.
SMILES,HTRA1 inhibitor,ABHD4 inh,PAFAH1B2 FP inh,PAFAH2 inh,PAFAH1B3 inh,pPAFAH FP inh,pPAFAH confirm,HTRA1 conf,mABHD4 conf
CSc1nsc(/C=C/Nc2ccc(O)cc2C)c1C#N,74*,59*,12,22,14,48*,9,-10,7
CCOC(=O)C(C(C)=O)c1c(Br)c(O)c(O)c2c(C(=O)c3ccc(C)cc3)coc12 (stereo unspecified),69*,32*,2,11,5,47*,35*,78*,38*
CCNc1ccc(Br)cc(C(=O)/C=C/c2ccc3c(c2)OCO3)c1=O,52*,38*,4,36*,9,48*,17,27,45*
C/C(=C/c1c[n+](Cc2ccc3c(c2)OCO3)c(N)[nH]1)Cn1[nH]c(=O)n(-c2ccccc2)c1=O,.,12,.,.,.,.,.,.,.
Cc1ccc(-c2ccccc2NC(=O)CS(=O)CC(=O)Nc2ccc(C)c(Cl)c2)o1 (stereo unspecified),39*,36*,22,3,4,85*,8,22,16
COC(=O)[C@]12C[C@H](CC(=O)N3CCC(c4ccccc4)CC3)C(=O)N(Cc3ccccc3)C1=C[C@H](C(C)(C)C)O[C@@H]2C,.,0,.,.,.,.,.,.,.
S=c1[nH]nc(-c2ccc(Cl)cc2)n1/N=C/C=C/c1ccco1,.,31*,.,.,.,39*,13,.,-2
CN1CCS/C1=C/C=C1/SC(=S)N(Cc2ccccc2)C1=O,3,86*,2,26,10,36*,27*,.,20
Cc1ccc(CNC(=O)c2ccc(S(=O)(=O)N3CCCC3)cc2)cc1,-2,-2,.,.,.,.,.,.,.
C=CCN=c1scc(-c2ccco2)n1/N=C/c1ccc(O)c(O)c1O,72*,49*,-1,7,6,49*,68*,86*,60*
CN(C(=S)Nc1ccc(SC(F)F)cc1)c1ccc(O)cc1,31,45*,8,4,3,51*,2,.,-4
CN=c1scc(-c2cccs2)n1/N=C/c1ccc(O)c(O)c1O,82*,56*,-2,12,-4,51*,65*,73*,74*
Cc1cccc(N/N=C/c2ccc(O)c(O)c2O)c1,59*,36*,-3,7,8,45*,44*,62*,35*
Cc1ccccc1-c1n[nH]c(=S)n1/N=C/C=C/c1ccco1,16,35*,4,7,5,45*,9,.,32*
CNS(=O)(=O)/C=C/c1ccccc1CCNC(=O)OC(C)(C)C,.,-17,.,.,.,.,.,.,.
Cc1cc2nc3c(=O)n(CCc4ccccc4)c(=O)[nH]c3nc2cc1N,35,55*,9,26,12,56*,20,.,20
Cc1ccc(NC(=O)CSc2nnc(-c3ccco3)c(-c3ccco3)n2)cc1,31,41*,6,22,17,48*,29*,.,36*
O=S(=O)(c1ccc2nc(-c3ccco3)c(-c3ccco3)nc2c1)N1CCOCC1,41*,56*,11,21,12,43*,13,9,29
CC(C)C[C@@H]1COc2cc(Br)ccc2S(=O)(=O)N1Cc1cn(Cc2ccc(F)cc2)nn1,.,-4,.,.,.,.,.,.,.
O=C(NC1CCCC1)N1CCC(c2nc3ccc(Cl)cc3[nH]2)CC1,.,-4,.,.,.,.,.,.,.
COC(=O)[C@]12C[C@H](CC(=O)NCCCCc3ccccc3)C(=O)N(Cc3cccc4ccccc34)C1=C[C@H](C(C)C)O[C@@H]2C1CC1,.,-16,.,.,.,.,.,.,.
CC(=O)c1ccc(NC(=O)c2cccc(N3C(=O)c4ccccc4C3=O)c2)cc1,-3,.,-10,-9,-8,5,.,.,.
O=[N+]([O-])c1c(NCCCO)cc(SCc2ccco2)c2nonc12,11,54*,6,1,9,59*,-2,.,16
Fc1ccc(NC(=S)Nc2ccc(Br)cc2)cc1,-3,-7,-2,0,7,-2,.,.,.
Cc1csc(N/N=C/c2ccc(O)c([N+](=O)[O-])c2)n1,20,50*,12,26,26*,40*,11,.,83*
SMILES,HTRA1 inhibitor,ABHD4 inh,PAFAH1B2 FP inh,PAFAH2 inh,PAFAH1B3 inh,pPAFAH FP inh,pPAFAH confirm,HTRA1 conf,mABHD4 conf
CCc1ccc(S(=O)(=O)/N=C2\C=C(Nc3cccc(C(=O)O)c3)C(=O)c3ccccc32)cc1,70*,65*,39*,62*,63*,37*,40*,66*,84*
Oc1ccccc1C=NC(N=Cc1ccccc1O)c1ccccc1O (stereo unspecified),.,22,.,.,.,.,.,.,.
CCOc1cccc(=O)c2c(C)n(-c3ccc(C(=O)O)cc3)c(C)c12,8,39*,3,8,6,38*,21,.,25
CN=c1scc(C)n1/N=C/c1ccc(O)c(O)c1O,39*,41*,-1,5,8,60*,9,60*,24
Oc1ccc(-c2csc(-c3ccccc3)n2)cc1O,59*,31*,0,0,1,45*,59*,48*,31*
CNc1ccc(Br)cc(C(=O)/C=C/c2cccc(OC)c2)c1=O,40*,37*,-3,27,11,36*,24,-1,43*
CCN(CC)S(=O)(=O)c1ccc(N2CCCC2)c(NC(=O)CSCc2c(C)noc2C)c1,-4,4,.,.,.,.,.,.,.
C(=C\c1ccccc1)/CSc1nnc(Cc2cccs2)n1-c1ccccc1,.,1,.,.,.,.,.,.,.
COc1ccc(/C=C2\CCCc3c2nc2ccccc2c3C(=O)O)cc1OC,.,.,.,.,.,7,.,.,.
CCN1CCN(c2ccc(S(=O)(=O)N3CCCCC3)cc2NC(=O)/C=C/c2ccc(OC)c(OC)c2)CC1,-8,3,-8,10,-2,-3,.,.,.
COc1cccc(=O)c2c(C)n(-c3ccc(C(=O)O)cc3)c(C)c12,11,30*,2,10,6,37*,1,.,16
O=C(O)c1cc(O)c2c(c1)C(=O)c1cc(O)cc(O)c1C2=O,15,61*,16,13,17,35*,24,.,42*
Cc1ccnc(NC(c2ccccc2)c2ccc3cccnc3c2O)c1 (stereo unspecified),15,12,3,5,5,.,.,.,.
O=C(/C=C/c1ccc(S(=O)(=O)N2CCOCC2)cc1)Nc1ccc(F)c(F)c1F,-7,-4,-3,-3,3,-3,.,.,.
CCNc1ccccc1CP(=O)(c1ccccc1)c1ccccc1O (stereo unspecified),.,77*,.,.,.,42*,8,.,46*

# Bioassay records: PubChem BioAssay, The Scripps Research Institute Molecular Screening Center
